Shown are actives, neighbours in structure and some others; about 4.5% of the full set was active somewhere.
MrgX1 ag – human MrgX1 receptor agonism, primary screen; AID 588627; B-score at 10 µM; Q96LB2; actives 0.44% (n = 310,000); MrgX1-HEK293 cells, Fluo-4 calcium fluorescence, agonist mode; active compounds read high;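 active means calcium response B-score plate-corrected fluorescence ratio at least 3 library SD, with starting fluorescence B-score inside 5 SD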
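System: HEK293 cells stably expressing human MrgX1 receptor; Dosing: test compound in the initial addition of three; Schedule: overnight plating, then 30 min 37 °C plus 30 min room-temperature dye loading; Detection: kinetic calcium dye fluorescence, Fluo-4 NW; Controls: per-plate positive and negative controls for Z′ factor.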
RGS4 inh – inhibitors of human RGS4 | actives 0.45% (n = 310,000) | HEK293 M3R/RGS4 inducible, Fluo-4 calcium flux; active compounds read high; triggered by carbachol at its EC20 | B-score at 10 µM;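 active means B-score, a plate-corrected calcium signal, over three deviations above library mean, with baseline fluorescence within five deviations of library mean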;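 further: RGS4 expression induced by doxycycline in cells with stable M3 receptor; B-score is computed from the integrated fluorescence ratio over baseline after carbachol; higher B-score means a larger calcium signal and so more RGS4 inhibition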
Target sequence (P49798 whole entry, looked up): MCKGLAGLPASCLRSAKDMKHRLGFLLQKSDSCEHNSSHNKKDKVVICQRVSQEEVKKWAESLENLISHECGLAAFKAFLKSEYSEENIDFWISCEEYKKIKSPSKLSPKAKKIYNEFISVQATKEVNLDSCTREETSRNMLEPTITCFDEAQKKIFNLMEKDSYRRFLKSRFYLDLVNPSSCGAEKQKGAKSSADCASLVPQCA
MrgX1 allo act – human MrgX1 positive allosteric modulation, primary screen; actives 0.63% (n = 310,000); B-score at 10 µM; MrgX1-HEK293, Fluo-4 calcium flux, FDSS; active compounds read high; Q96LB2;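 active means plate-corrected calcium response at least 3 library SD above typical, normal starting fluorescence, not activating the receptor alone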;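 further: compound read alongside a low EC10 to EC30 dose of BAM8-22 agonist; peak minus trough fluorescence over baseline measured at the second addition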
PHOSPHO1 block – PHOSPHO1 (human) inhibition | Q8TCT1 | recombinant PHOSPHO1, absorbance phosphatase assay | inhibition, % at 13.3 µM | actives 1.1% (n = 290,000) | AID 1565; in the data active means inhibition above about 60%
Target sequence (Q8TCT1 whole entry, looked up): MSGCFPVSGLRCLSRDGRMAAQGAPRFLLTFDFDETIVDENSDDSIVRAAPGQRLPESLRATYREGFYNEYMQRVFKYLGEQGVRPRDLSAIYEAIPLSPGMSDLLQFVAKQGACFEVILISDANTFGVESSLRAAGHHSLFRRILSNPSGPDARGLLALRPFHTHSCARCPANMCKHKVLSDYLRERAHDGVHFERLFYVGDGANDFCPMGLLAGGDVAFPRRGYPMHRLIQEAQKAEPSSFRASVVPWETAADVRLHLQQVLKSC
MrgX1 antag – blocks BAM8-22 activation of human MrgX1 receptor; MRGX1-HEK293 calcium flux, Fluo-4, BAM8-22 antagonism; active compounds read low; B-score at 10 µM; actives 1.3% (n = 310,000); AID 588676;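 active means calcium-response B-score plate-corrected more than 3 library SD below zero, starting fluorescence within 5 deviations, no agonist response on first addition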;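 further: peak minus trough fluorescence over baseline after final BAM8-22 challenge near maximal dose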
RGS4 act – RGS4 potentiation or activation. HEK293 M3R/inducible RGS4, carbachol calcium flux Fluo4; active compounds read low. B-score at 10 µM. actives 0.92% (n = 310,000). AID 463111;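 active means B-score of the integrated calcium signal more than 4 SD below the library mean, with starting fluorescence not abnormally high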;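 further: negative B-score means reduced calcium response which marks RGS4 activation or potentiation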
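Test system: HEK293 cells with stable M3R and inducible RGS4; also added: carbachol at ECmax as muscarinic agonist stimulus; schedule: dye loading 30 min 37 °C, buffer rest 30 min RT; technique: kinetic calcium fluorescence imaging with Fluo4-AM dye, 2 µM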
MrgX1 ant reconf – reconfirmed antagonist of human MrgX1 receptor signaling | shares compounds with MrgX1 antag | MrgX1-HEK293, BAM8-22 calcium flux, Fluo-4; active compounds read low | remaining BAM8-22 calcium response % of control (active compounds read low), % at 10 µM | actives 19% (n = 2,300) | AID 602420;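 active means remaining agonist calcium response no higher than 100% minus 3 SD of agonist-only control wells, with starting fluorescence near control levels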;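 further: agonist BAM8-22 given at a near maximal EC90 to ECmax level; peak minus minimum fluorescence divided by baseline after agonist addition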
HEK293 Ca flux – counter-screen for MrgX1 antagonists: effect in parental HEK293 cells. shares compounds with MrgX1 antag. Fluo-4 calcium fluorescence, FDSS. fluorescence ratio F(max-min)/F0 at 10 µM. actives 2% (n = 4,000);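 active means duplicate-averaged calcium fluorescence ratio at least three times the standard deviation of buffer wells, a nonspecific response in parental cells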
HEK293 Ca counter – activity in parental HEK293 cells without MrgX1 | shares compounds with MrgX1 antag | parental HEK293 calcium flux, Fluo-4 fluorescence ratio; active compounds read high | fluorescence ratio F(max-min)/F0 at 10 µM | actives 0.4% (n = 4,000) | AID 624114;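 active means calcium fluorescence ratio, averaged over duplicates, at least 3 SD of the buffer-well ratio, meaning a nonspecific response in receptor-free cells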;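 further: untransfected parental HEK293 lacking MrgX1 used as counterscreen for MrgX1 allosteric activators; fluorescence change taken during the second addition on a kinetic imager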
HEK293 Ca cntr2 – activity in parental HEK293 cells lacking MrgX1 receptor; shares compounds with MrgX1 antag; Fluo-4 calcium fluorescence (FDSS); active compounds read high; fluorescence ratio F(max-min)/F0 at 10 µM; actives 8.7% (n = 4,000); AID 624115;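 active means calcium fluorescence ratio at least three times the spread of buffer wells, meaning a non-specific response in parental cells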
Hits are given with their value.

For COc1ccc(CCNc2cc(=O)[nH]c(N)n2)cc1 the results were MrgX1 ag inactive, RGS4 inh inactive, MrgX1 allo act inactive, PHOSPHO1 block inactive, MrgX1 antag -6.79, RGS4 act inactive, MrgX1 ant reconf inactive, HEK293 Ca flux inactive, HEK293 Ca counter inactive and HEK293 Ca cntr2 inactive.
Screening Cc1ccc(-c2csc(N/N=C/c3ccco3)n2)cc1 returned MrgX1 ag inactive, RGS4 inh inactive, MrgX1 allo act inactive, PHOSPHO1 block inactive, MrgX1 antag inactive and RGS4 act inactive.
`CCCN1C2CCCC1CC(NC(=S)Nc1cc(C)cc(C)c1)C2` (stereo not drawn) gave MrgX1 ag inactive, RGS4 inh inactive, MrgX1 allo act inactive, PHOSPHO1 block inactive, MrgX1 antag -6, RGS4 act inactive, MrgX1 ant reconf inactive, HEK293 Ca flux inactive, HEK293 Ca counter inactive and HEK293 Ca cntr2 inactive.
O=C(NCCCO)c1ccc2nc(-c3ccco3)c(-c3ccco3)nc2c1 was read as PHOSPHO1 block inactive.
Screening COc1ccccc1NC(=S)NCCc1c[nH]c2ccccc12 returned MrgX1 ag inactive, RGS4 inh inactive, MrgX1 allo act inactive, PHOSPHO1 block inactive, MrgX1 antag -5.6, RGS4 act inactive, MrgX1 ant reconf inactive, HEK293 Ca flux inactive, HEK293 Ca counter inactive and HEK293 Ca cntr2 inactive.
CCN(CC(=O)Nc1c(F)cccc1F)C(=O)CCSc1ccc(F)cc1 was read as MrgX1 ag inactive, RGS4 inh inactive, MrgX1 allo act inactive, MrgX1 antag inactive and RGS4 act inactive.
`Cc1ccc(Cl)cc1NC(=O)c1cccc(OC(F)F)c1` gave MrgX1 ag inactive, RGS4 inh inactive, MrgX1 allo act inactive, PHOSPHO1 block inactive, MrgX1 antag -4.69, RGS4 act inactive, MrgX1 ant reconf inactive, HEK293 Ca flux inactive, HEK293 Ca counter inactive and HEK293 Ca cntr2 inactive.
Screening O=C(Nc1cccc(O)c1)c1cc(S(=O)(=O)N2CCCC2)ccc1Cl returned MrgX1 ag inactive, RGS4 inh inactive, MrgX1 allo act inactive, PHOSPHO1 block inactive, MrgX1 antag -5.1, RGS4 act inactive, MrgX1 ant reconf inactive, HEK293 Ca flux inactive, HEK293 Ca counter inactive and HEK293 Ca cntr2 inactive.
For CCSc1nc2c(c(-c3ccc(C)o3)c1C#N)CCCC2 the results were MrgX1 ag inactive, RGS4 inh inactive, MrgX1 allo act inactive, PHOSPHO1 block inactive, MrgX1 antag inactive and RGS4 act inactive.
For C#CCNC(=O)C1=C[C@@H](C2CC2)[C@H](CCCO)[C@@H](OCC)O1 the results were MrgX1 ag inactive, RGS4 inh inactive, MrgX1 allo act inactive, PHOSPHO1 block inactive, MrgX1 antag inactive and RGS4 act inactive.
Screening CCCCn1c(NCc2cccs2)nc2ccccc21 returned MrgX1 ag inactive, RGS4 inh inactive, MrgX1 allo act inactive, PHOSPHO1 block inactive, MrgX1 antag inactive and RGS4 act inactive.
Screening COc1c2c(nc3ccccc13)OC(C(C)(O)CO)C2 (stereo not drawn) returned MrgX1 ag inactive, RGS4 inh inactive, MrgX1 allo act inactive, PHOSPHO1 block inactive, MrgX1 antag -6.89, RGS4 act inactive, MrgX1 ant reconf inactive, HEK293 Ca flux inactive, HEK293 Ca counter inactive and HEK293 Ca cntr2 inactive.
For O=[N+]([O-])CC(c1ccccc1)c1c[nH]c2ccccc12 (stereo not drawn) the results were MrgX1 ag inactive, RGS4 inh inactive, MrgX1 allo act inactive, MrgX1 antag inactive and RGS4 act inactive.
COCCn1c(C)cc(C(=O)CSc2ncn[nH]2)c1C was read as MrgX1 ag inactive, RGS4 inh inactive, MrgX1 allo act inactive, PHOSPHO1 block inactive, MrgX1 antag -5.1, RGS4 act inactive, MrgX1 ant reconf inactive, HEK293 Ca flux inactive, HEK293 Ca counter inactive and HEK293 Ca cntr2 inactive.
For Cc1ccccc1OCC(=O)Nc1ccc2c(c1)OCO2 the results were MrgX1 ag inactive, RGS4 inh inactive, MrgX1 allo act inactive, PHOSPHO1 block inactive, MrgX1 antag -4.5, RGS4 act inactive, MrgX1 ant reconf 84%, HEK293 Ca flux inactive, HEK293 Ca counter inactive and HEK293 Ca cntr2 inactive.
For COC(C(=O)Nc1ccc(NC(=O)C(OC)c2ccccc2)cc1)c1ccccc1 (stereo not drawn) the results were MrgX1 ag inactive, RGS4 inh inactive, MrgX1 allo act inactive, PHOSPHO1 block inactive, MrgX1 antag inactive and RGS4 act inactive.
Screening Cc1ccc(NC(=O)CSc2ncnc3ccccc23)cc1S(=O)(=O)N1CCCCCC1 returned MrgX1 ag inactive, RGS4 inh inactive, MrgX1 allo act inactive, PHOSPHO1 block inactive, MrgX1 antag -5.31, RGS4 act inactive, MrgX1 ant reconf 67.1%, HEK293 Ca flux inactive, HEK293 Ca counter inactive and HEK293 Ca cntr2 inactive.
For COC(=O)C1=C(N)Oc2cc(C)n(Cc3cccnc3)c(=O)c2C1c1cccc(OC)c1OC (stereo not drawn) the results were MrgX1 ag inactive, RGS4 inh inactive, MrgX1 allo act inactive, PHOSPHO1 block inactive, MrgX1 antag -13.1, RGS4 act inactive, MrgX1 ant reconf inactive, HEK293 Ca flux inactive, HEK293 Ca counter inactive and HEK293 Ca cntr2 inactive.
Cc1ccc(-n2c(=O)cc(N3CCCCCC3)[nH]c2=O)cc1 was read as MrgX1 ag inactive, RGS4 inh inactive, MrgX1 allo act inactive, PHOSPHO1 block inactive, MrgX1 antag -7.69, RGS4 act inactive, MrgX1 ant reconf inactive, HEK293 Ca flux inactive, HEK293 Ca counter inactive and HEK293 Ca cntr2 inactive.
`C=C(C)CSc1nc2c(c(=O)[nH]c(=O)n2C)n1Cc1ccccc1` gave MrgX1 ag inactive, RGS4 inh inactive, MrgX1 allo act inactive, PHOSPHO1 block inactive, MrgX1 antag -4.8, RGS4 act inactive, MrgX1 ant reconf 83%, HEK293 Ca flux inactive, HEK293 Ca counter inactive and HEK293 Ca cntr2 inactive.

Screening data from PubChem.
